Test results reported in ChEMBL document CHEMBL5661979, “Pharmacological inhibition of BMK1 suppresses tumor growth through promyelocytic leukemia protein” (Cancer Cell, 2010).

How the values were obtained:
Format in all cases: subcellular
[1] = target: Serine/threonine-protein kinase PLK1 (Homo sapiens, UniProt P53350); test: Inhibition of PLK1 K1 site in human HeLa cells lysate pre incubated for 15 mins followed by ATP acyl phosphate probe addition and measured after 10 mins by LC-MS/MS analysis
[2] = target: Dual specificity mitogen-activated protein kinase kinase 4 (Homo sapiens, UniProt P45985); test: Inhibition of MAP2K4 in human HeLa cells lysate pre incubated for 15 mins followed by ADP acyl phosphate probe addition and measured after 10 mins by LC-MS/MS analysis
[3] = target: Serine/threonine-protein kinase MARK2 (Homo sapiens, UniProt Q7KZI7); test: Inhibition of MARK2 in human HeLa cells lysate pre incubated for 15 mins followed by ADP acyl phosphate probe addition and measured after 10 mins by LC-MS/MS analysis
[4] = target: Serine/threonine-protein kinase 38-like (Homo sapiens, UniProt Q9Y2H1); test: Inhibition of NDR2 in human HeLa cells lysate pre incubated for 15 mins followed by ADP acyl phosphate probe addition and measured after 10 mins by LC-MS/MS analysis
Chain of Serine/threonine-protein kinase 38-like (Q9Y2H1 whole entry): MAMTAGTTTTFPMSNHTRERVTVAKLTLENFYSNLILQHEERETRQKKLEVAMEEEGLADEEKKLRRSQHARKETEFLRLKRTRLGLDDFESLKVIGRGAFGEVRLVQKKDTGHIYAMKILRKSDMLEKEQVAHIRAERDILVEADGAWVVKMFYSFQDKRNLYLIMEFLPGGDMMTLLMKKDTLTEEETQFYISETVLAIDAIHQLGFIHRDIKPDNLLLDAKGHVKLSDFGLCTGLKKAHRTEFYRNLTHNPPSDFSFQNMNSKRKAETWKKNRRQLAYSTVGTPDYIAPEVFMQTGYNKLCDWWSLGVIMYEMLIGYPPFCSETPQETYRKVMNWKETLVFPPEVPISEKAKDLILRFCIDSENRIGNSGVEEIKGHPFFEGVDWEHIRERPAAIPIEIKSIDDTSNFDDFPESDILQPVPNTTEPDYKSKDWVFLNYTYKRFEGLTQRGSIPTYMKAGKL

[5] = target: DNA-dependent protein kinase catalytic subunit (Homo sapiens, UniProt P78527); test: Inhibition of PRKDC in human HeLa cells lysate pre incubated for 15 mins followed by ADP acyl phosphate probe addition and measured after 10 mins by LC-MS/MS analysis
[6] = target: Serine/threonine-protein kinase ULK3 (Homo sapiens, UniProt Q6PHR2); test: Inhibition of ULK3 in human HeLa cells lysate pre incubated for 15 mins followed by ADP acyl phosphate probe addition and measured after 10 mins by LC-MS/MS analysis
[7] = target: Ribosomal protein S6 kinase alpha-5 (Homo sapiens, UniProt O75582); test: Inhibition of MSK1 domain 1 in human HeLa cells lysate at 10 uM pre incubated for 15 mins followed by ADP acyl phosphate probe addition and measured after 10 mins by LC-MS/MS analysis relative to control; conditions: time 25.0 min
[8] = target: T1, Serine/threonine-protein kinase Nek9 (Homo sapiens) (UniProt Q8TD19); test: Inhibition of NEK9 in human HeLa cells lysate at 10 uM pre incubated for 15 mins followed by ADP acyl phosphate probe addition and measured after 10 mins by LC-MS/MS analysis relative to control; conditions: time 25.0 min
T1 sequence (whole entry): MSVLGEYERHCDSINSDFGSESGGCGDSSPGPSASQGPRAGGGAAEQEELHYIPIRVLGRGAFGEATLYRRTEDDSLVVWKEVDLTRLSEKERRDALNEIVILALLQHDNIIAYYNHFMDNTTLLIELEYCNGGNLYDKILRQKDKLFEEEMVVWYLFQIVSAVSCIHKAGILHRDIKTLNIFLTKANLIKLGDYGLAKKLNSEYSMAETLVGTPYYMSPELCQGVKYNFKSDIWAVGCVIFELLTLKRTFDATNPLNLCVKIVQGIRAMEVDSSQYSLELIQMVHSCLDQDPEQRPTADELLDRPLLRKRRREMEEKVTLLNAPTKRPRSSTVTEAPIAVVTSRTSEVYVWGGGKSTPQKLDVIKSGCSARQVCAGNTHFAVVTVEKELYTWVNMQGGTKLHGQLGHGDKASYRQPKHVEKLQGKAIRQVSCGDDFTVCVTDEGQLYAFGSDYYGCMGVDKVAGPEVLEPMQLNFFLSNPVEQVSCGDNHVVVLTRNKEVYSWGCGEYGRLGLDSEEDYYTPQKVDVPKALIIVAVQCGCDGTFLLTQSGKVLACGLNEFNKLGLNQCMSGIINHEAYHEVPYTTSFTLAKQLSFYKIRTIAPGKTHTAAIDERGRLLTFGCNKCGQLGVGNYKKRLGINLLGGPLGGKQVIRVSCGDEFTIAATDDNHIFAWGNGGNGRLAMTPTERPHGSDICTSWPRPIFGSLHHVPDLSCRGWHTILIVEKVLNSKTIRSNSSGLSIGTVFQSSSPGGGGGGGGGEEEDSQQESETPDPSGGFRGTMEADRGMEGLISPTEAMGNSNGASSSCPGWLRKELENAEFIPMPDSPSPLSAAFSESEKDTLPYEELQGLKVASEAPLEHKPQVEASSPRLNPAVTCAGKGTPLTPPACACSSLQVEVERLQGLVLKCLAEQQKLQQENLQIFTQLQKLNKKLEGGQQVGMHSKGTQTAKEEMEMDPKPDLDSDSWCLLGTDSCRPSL

[9] = target: Mitogen-activated protein kinase 3 (Homo sapiens, UniProt P27361); test: Inhibition of ERK1 in human HeLa cells lysate at 10 uM pre incubated for 15 mins followed by ADP acyl phosphate probe addition and measured after 10 mins by LC-MS/MS analysis relative to control; conditions: time 25.0 min
[10] = target: Tyrosine-protein kinase receptor UFO (Homo sapiens) (UniProt P30530); test: Inhibition of AXL in human HeLa cells lysate at 2 uM pre incubated for 15 mins followed by ADP acyl phosphate probe addition and measured after 10 mins by LC-MS/MS analysis relative to control; conditions: time 25.0 min
Chain of Tyrosine-protein kinase receptor UFO (Homo sapiens) (P30530 whole entry, the tested form may be a part): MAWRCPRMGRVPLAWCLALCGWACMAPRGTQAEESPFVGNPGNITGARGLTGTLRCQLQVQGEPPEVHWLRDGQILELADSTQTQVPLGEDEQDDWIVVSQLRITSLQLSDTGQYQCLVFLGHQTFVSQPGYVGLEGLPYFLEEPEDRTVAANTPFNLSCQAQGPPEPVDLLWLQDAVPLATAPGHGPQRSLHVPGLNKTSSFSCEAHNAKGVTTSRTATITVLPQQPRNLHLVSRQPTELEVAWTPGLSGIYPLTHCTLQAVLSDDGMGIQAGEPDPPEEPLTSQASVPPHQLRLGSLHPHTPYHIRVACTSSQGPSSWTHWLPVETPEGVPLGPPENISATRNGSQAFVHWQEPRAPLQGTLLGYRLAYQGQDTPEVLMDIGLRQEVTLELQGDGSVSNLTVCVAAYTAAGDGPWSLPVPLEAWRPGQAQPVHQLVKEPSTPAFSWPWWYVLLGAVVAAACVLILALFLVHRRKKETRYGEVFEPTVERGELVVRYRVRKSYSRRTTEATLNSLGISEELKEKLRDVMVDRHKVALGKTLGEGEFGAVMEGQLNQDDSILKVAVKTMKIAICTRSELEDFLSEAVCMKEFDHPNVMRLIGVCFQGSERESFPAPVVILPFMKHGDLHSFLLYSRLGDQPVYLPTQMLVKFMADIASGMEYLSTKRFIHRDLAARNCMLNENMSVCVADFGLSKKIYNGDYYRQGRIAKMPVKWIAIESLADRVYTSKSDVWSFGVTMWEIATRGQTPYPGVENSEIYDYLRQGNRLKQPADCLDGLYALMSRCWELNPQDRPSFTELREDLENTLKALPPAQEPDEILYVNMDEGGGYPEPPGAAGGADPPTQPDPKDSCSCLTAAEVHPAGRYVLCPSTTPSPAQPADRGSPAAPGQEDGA
How it was run: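 KiNativ-type profiling in HeLa lysate (5 mg/mL total protein). Lysate preincubated 15 min with inhibitor at 50, 10, 2, 0.8 or 0 μM, then ATP or ADP acylphosphate probe added (5 μM final) for 10 min. Reaction stopped with urea and analysed by targeted MS, using up to four fragment ions per kinase peptide-probe conjugate. % inhibition calculated against untreated lysate. Duplicate reactions.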

[11] = target: Serine/threonine-protein kinase 38 (Homo sapiens, UniProt Q15208); test: Inhibition of NDR1 in human HeLa cells lysate at 50 uM pre incubated for 15 mins followed by ATP acyl phosphate probe addition and measured after 10 mins by LC-MS/MS analysis relative to control; conditions: time 25.0 min
[12] = target: Tyrosine-protein kinase ABL (Homo sapiens, UniProt P00519+P42684); test: Inhibition of ABL1/2 in human HeLa cells lysate at 50 uM pre incubated for 15 mins followed by ATP acyl phosphate probe addition and measured after 10 mins by LC-MS/MS analysis relative to control; conditions: time 25.0 min
How it was run: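 HeLa cell lysates (5 mg/mL total protein) were preincubated with inhibitor at 0, 0.8, 2, 10 or 50 μM for 15 min. ATP or ADP acylphosphate probe was then added (5 μM final) for 10 min, and reactions were stopped with urea. Up to four fragment ions per kinase probe-peptide were quantified by targeted MS. % inhibition was taken relative to untreated lysate. Run in duplicate.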

[13] = target: Ephrin type-A receptor 2 (Homo sapiens, UniProt P29317); test: Inhibition of EphA2 in human HeLa cells lysate at 50 uM pre incubated for 15 mins followed by ATP acyl phosphate probe addition and measured after 10 mins by LC-MS/MS analysis relative to control; conditions: time 25.0 min
[14] = target: Serine/threonine-protein kinase SMG1 (Homo sapiens, UniProt Q96Q15); test: Inhibition of SMG1 in human HeLa cells lysate at 10 uM pre incubated for 15 mins followed by ATP acyl phosphate probe addition and measured after 10 mins by LC-MS/MS analysis relative to control; conditions: time 25.0 min
Chain of Serine/threonine-protein kinase SMG1 (Q96Q15 whole entry): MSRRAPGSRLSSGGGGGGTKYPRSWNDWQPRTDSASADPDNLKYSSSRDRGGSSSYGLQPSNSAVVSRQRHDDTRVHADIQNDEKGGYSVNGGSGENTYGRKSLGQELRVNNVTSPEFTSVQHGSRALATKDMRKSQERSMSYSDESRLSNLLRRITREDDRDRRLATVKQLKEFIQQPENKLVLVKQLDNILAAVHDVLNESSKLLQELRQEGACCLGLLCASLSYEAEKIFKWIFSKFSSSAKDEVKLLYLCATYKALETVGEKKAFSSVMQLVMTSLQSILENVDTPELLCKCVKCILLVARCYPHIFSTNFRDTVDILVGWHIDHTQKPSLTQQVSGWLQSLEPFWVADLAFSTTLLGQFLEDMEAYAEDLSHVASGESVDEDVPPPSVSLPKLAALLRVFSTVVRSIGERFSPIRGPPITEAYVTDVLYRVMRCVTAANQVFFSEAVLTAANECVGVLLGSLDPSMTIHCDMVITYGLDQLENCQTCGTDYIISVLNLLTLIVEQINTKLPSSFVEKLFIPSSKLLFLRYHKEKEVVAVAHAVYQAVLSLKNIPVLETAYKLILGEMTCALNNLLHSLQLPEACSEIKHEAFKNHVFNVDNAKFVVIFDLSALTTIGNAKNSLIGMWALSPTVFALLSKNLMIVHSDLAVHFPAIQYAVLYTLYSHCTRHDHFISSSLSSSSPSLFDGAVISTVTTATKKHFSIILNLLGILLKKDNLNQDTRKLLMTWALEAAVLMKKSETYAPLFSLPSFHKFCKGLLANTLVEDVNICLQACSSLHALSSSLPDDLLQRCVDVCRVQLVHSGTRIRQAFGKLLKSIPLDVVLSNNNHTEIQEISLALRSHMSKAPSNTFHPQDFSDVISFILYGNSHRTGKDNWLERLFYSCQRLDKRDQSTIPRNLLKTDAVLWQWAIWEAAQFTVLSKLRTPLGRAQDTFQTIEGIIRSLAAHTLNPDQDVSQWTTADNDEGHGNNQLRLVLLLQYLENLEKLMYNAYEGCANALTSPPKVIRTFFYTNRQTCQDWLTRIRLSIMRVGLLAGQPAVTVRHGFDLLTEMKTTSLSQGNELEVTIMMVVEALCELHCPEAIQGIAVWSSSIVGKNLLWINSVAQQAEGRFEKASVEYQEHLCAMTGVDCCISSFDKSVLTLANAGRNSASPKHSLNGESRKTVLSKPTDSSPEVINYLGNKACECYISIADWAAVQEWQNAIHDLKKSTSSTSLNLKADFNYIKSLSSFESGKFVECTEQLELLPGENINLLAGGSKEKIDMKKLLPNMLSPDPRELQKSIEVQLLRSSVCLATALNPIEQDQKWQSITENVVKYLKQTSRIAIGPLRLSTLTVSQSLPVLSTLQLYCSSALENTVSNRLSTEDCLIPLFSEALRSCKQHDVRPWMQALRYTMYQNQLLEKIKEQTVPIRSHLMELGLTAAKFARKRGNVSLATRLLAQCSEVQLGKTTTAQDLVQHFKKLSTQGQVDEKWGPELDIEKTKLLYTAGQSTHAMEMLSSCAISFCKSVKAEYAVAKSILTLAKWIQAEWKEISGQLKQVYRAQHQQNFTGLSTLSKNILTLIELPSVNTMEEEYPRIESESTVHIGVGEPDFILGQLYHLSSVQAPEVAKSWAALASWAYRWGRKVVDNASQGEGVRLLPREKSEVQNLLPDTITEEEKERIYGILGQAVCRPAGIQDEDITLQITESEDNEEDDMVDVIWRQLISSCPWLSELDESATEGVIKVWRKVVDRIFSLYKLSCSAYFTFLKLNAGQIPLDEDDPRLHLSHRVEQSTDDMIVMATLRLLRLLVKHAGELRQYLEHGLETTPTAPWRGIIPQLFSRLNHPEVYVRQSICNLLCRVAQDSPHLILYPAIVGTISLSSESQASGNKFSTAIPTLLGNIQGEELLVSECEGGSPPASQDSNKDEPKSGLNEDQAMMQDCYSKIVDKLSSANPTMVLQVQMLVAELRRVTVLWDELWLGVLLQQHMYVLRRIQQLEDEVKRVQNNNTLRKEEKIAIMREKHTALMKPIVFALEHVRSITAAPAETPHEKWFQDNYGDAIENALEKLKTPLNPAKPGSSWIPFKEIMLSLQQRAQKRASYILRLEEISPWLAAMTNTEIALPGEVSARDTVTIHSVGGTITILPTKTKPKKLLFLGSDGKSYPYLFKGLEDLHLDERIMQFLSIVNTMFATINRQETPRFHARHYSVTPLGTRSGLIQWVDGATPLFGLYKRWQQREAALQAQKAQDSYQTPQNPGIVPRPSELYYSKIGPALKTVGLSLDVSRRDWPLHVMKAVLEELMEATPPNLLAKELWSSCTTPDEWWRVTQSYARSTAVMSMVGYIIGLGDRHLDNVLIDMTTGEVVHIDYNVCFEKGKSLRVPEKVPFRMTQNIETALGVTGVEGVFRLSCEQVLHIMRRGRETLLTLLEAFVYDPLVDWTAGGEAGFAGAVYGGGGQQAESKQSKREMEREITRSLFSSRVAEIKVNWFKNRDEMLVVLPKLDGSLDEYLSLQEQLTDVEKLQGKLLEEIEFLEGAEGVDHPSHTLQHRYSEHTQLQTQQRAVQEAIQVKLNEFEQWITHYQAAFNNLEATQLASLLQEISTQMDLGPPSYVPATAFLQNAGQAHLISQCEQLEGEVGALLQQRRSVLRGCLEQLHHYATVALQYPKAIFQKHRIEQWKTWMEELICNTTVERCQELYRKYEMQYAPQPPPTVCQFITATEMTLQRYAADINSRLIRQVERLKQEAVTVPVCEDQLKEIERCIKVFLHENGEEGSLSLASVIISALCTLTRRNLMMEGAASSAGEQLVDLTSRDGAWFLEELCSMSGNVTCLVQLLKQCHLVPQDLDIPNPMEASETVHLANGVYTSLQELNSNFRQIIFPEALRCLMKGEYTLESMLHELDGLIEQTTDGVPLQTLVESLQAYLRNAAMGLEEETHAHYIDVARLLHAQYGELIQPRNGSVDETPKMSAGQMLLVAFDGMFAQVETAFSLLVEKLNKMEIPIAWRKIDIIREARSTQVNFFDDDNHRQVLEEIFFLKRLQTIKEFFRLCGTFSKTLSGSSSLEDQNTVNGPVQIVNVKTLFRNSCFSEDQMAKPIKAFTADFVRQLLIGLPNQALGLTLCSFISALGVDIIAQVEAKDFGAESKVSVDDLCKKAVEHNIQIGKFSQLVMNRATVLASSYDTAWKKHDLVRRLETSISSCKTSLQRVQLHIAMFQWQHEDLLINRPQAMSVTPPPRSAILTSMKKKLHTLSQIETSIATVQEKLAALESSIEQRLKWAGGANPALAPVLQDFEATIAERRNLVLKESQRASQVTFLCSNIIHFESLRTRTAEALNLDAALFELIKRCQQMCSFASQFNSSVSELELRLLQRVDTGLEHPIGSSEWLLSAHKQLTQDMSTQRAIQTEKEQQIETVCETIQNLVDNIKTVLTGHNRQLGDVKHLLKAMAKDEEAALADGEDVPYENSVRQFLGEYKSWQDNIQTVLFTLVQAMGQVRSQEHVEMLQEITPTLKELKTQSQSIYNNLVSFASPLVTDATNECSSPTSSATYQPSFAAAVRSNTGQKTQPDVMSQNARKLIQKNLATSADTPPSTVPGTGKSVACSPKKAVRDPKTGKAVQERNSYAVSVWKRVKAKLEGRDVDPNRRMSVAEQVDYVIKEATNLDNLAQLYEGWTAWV

[15] = target: Serine/threonine-protein kinase LATS1 (Homo sapiens) (UniProt O95835); test: Inhibition of LATS1 in human HeLa cells lysate at 2 uM pre incubated for 15 mins followed by ATP acyl phosphate probe addition and measured after 10 mins by LC-MS/MS analysis relative to control; conditions: time 25.0 min

## CCOc1cc(N2CCC(O)CC2)ccc1Nc1ncc2c(n1)N(C)c1ccccc1C(=O)N2C
[1]
  IC50: > 50 µM
[2]
  IC50: > 50 µM
[3]
  IC50: > 50 µM
[4]
  IC50: > 50 µM
[5]
  IC50: > 50 µM
[6]
  IC50: > 50 µM
[7]
  inhibition: -7.3%
[8]
  inhibition: 4.3%
[9]
  inhibition: -3.9%
[10]
  inhibition: 13.1%
[11]
  inhibition: 5.3%
[12]
  inhibition: 4.9%
[13]
  inhibition: -7.8%
[14]
  inhibition: 3.9%
[15]
  inhibition: 5.7%
